Reference: the array DNA melting data of Ke et al. (doi:10.1101/2024.01.08.574731)

Assays:
[1] = folding enthalpy; higher = less favourable; fluorescence melt of hairpins on a sequencing array, two-state fit; conditions: sodium 0.088 M
How it was run: (§1)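 To match UV melts, fitted temperatures were raised by 9.35 °C. These fits were bootstrapped two-state models that gave melting temperature and folding enthalpy, combined by inverse variance over four replicates. The input was normalised Cy3 fluorescence of library hairpins with annealed Cy3 and quencher oligos on a sequenced MiSeq flow cell, imaged in 50 mM Na-HEPES pH 8.0, 25 mM NaCl in 2.5 °C steps up to 60 °C.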

[2] = melting temperature; fluorescence melt of hairpins on a sequencing array, two-state fit, raised by 9.35 °C to match UV melts; conditions: sodium 0.088 M
How it was run: as §1

| Sequence | folding enthalpy [1] | Tm [2] |
| --- | --- | --- |
| AAATGGAAACATTT (((((....))))) | -9.49 kcal/mol | 27.2 °C |
| AAGAGGAAACTCTT (((((....))))) | -9.65 kcal/mol | 28 °C |
| AAGCTGAAAAGCTT (((((....))))) | -21.1 kcal/mol | 49.3 °C |
| AAGGAGAAATCCTT (((((....))))) | -8.61 kcal/mol | 27.3 °C |
| ACAGAGAAATCTGT (((((....))))) | -13.6 kcal/mol | 32.7 °C |
| ACATTGAAAAATGT (((((....))))) | -13.4 kcal/mol | 32.9 °C |
| ACCCGGAAACGGGT (((((....))))) | -19.5 kcal/mol | 58.1 °C |
| ACCTGGAAACAGGT (((((....))))) | -18.8 kcal/mol | 51.1 °C |
| ACGAAGAAATTCGT (((((....))))) | -18.1 kcal/mol | 38 °C |
| ACTATGAAAATAGT (((((....))))) | -11.8 kcal/mol | 32.2 °C |
| ACTCTGAAAAGAGT (((((....))))) | -17.4 kcal/mol | 43.4 °C |
| ACTTGGAAACAAGT (((((....))))) | -17.8 kcal/mol | 38.4 °C |
| AGAACCCGAAAGGCTTCT ((((.((....)).)))) | -17.7 kcal/mol | 33.6 °C |
| AGAATCAGAAATGGTTCT ((((.((....)).)))) | -26.5 kcal/mol | 30.6 °C |
| AGAATCCGAAAGGCTTCT ((((.((....)).)))) | -27.3 kcal/mol | 35.6 °C |
| AGACCGAAAGGTCT (((((....))))) | -21.1 kcal/mol | 68.6 °C |
| AGATGGAAACATCT (((((....))))) | -19 kcal/mol | 42.1 °C |
| AGCATGAAAATGCT (((((....))))) | -22.2 kcal/mol | 50 °C |
| AGCGAGAAATCGCT (((((....))))) | -20.7 kcal/mol | 53.7 °C |
| AGCGGGAAACCGCT (((((....))))) | -19.1 kcal/mol | 67.1 °C |
| AGGGGGAAACCCCT (((((....))))) | -17.5 kcal/mol | 53.5 °C |
| AGGGTGAAAACCCT (((((....))))) | -19.3 kcal/mol | 53.9 °C |
| AGGTTGAAAAACCT (((((....))))) | -20.5 kcal/mol | 45.6 °C |
| ATAACGAAAGTTAT (((((....))))) | -15.2 kcal/mol | 46.3 °C |

| Sequence | folding enthalpy [1] | Tm [2] |
| --- | --- | --- |
| ATACCGAAAGGTAT (((((....))))) | -20.2 kcal/mol | 52.2 °C |
| ATACGGAAACGTAT (((((....))))) | -21.8 kcal/mol | 43.5 °C |
| ATACTGAAAAGTAT (((((....))))) | -12.3 kcal/mol | 30.6 °C |
| ATCGAGAAATCGAT (((((....))))) | -23.9 kcal/mol | 39.5 °C |
| ATGAGGAAACTCAT (((((....))))) | -17.6 kcal/mol | 39.6 °C |
| ATGATGAAAATCAT (((((....))))) | -15.2 kcal/mol | 39.5 °C |
| ATGTTGAAAAACAT (((((....))))) | -13 kcal/mol | 37 °C |
| CAAAGGAAACTTTG (((((....))))) | -16.2 kcal/mol | 35 °C |
| CACATGAAAATGTG (((((....))))) | -27.3 kcal/mol | 47.9 °C |
| CACCAGAAATGGTG (((((....))))) | -23.4 kcal/mol | 50 °C |
| CACTCGAAAGAGTG (((((....))))) | -24.4 kcal/mol | 59.9 °C |
| CAGACGAAAGTCTG (((((....))))) | -24.4 kcal/mol | 61.9 °C |
| CATAGGAAACTATG (((((....))))) | -14.3 kcal/mol | 38.4 °C |
| CCAAAGAAATTTGG (((((....))))) | -8.79 kcal/mol | 30.9 °C |
| CCAAGGAAACTTGG (((((....))))) | -20.3 kcal/mol | 46 °C |
| CCAGTGAAAACTGG (((((....))))) | -19.8 kcal/mol | 50.8 °C |
| CCATGGAAACATGG (((((....))))) | -23.2 kcal/mol | 49.6 °C |
| CCCTGGAAACAGGG (((((....))))) | -20 kcal/mol | 56.9 °C |
| CCTTGGAAACAAGG (((((....))))) | -15.7 kcal/mol | 47.2 °C |
| CGAAAACGGAAACGTTCG (((..(((....)))))) | -19.8 kcal/mol | 37 °C |
| CGAAACCGGAAACGGTCG (((..(((....)))))) | -14.9 kcal/mol | 43.8 °C |
| CGAAACGGAAACGTATCG (((.(((....))).))) | -30.8 kcal/mol | 42.6 °C |
| CGAACCCGGAAACGGTCG (((..(((....)))))) | -13 kcal/mol | 36.7 °C |
| CGAACGCGGAAACGCTCG (((..(((....)))))) | -17.2 kcal/mol | 40.5 °C |

| Sequence | folding enthalpy [1] | Tm [2] |
| --- | --- | --- |
| CGAACGGAAACGTAATCG ((((((....)))..))) | -8.82 kcal/mol | 24.5 °C |
| CGAAGACGGAAACGTTCG (((..(((....)))))) | -13.8 kcal/mol | 39 °C |
| CGAATACGGAAACGTTCG (((..(((....)))))) | -24.9 kcal/mol | 34 °C |
| CGACACGGAAACGTCTCG (((.(((....))).))) | -26.8 kcal/mol | 35.9 °C |
| CGACAGCGGAAACGCTCG (((..(((....)))))) | -12.9 kcal/mol | 40.3 °C |
| CGACATCGGAAACGATCG (((..(((....)))))) | -12.7 kcal/mol | 34 °C |
| CGACCACGGAAACGTTCG (((..(((....)))))) | -12.3 kcal/mol | 30.5 °C |
| CGACCGCGGAAACGCTCG (((..(((....)))))) | -11.2 kcal/mol | 34 °C |
| CGACCGGAAACGGTCTCG ((((((....)))..))) | -8.29 kcal/mol | 38 °C |
| CGACGCGGAAACGCCTCG (((.(((....))).))) | -23.9 kcal/mol | 41.5 °C |
| CGACTCGGAAACGATTCG (((.(((....))).))) | -41 kcal/mol | 42.5 °C |
| CGACTGAAAAGTCG (((((....))))) | -26.5 kcal/mol | 58.5 °C |
| CGACTGCGGAAACGCTCG (((..(((....)))))) | -12.5 kcal/mol | 32.7 °C |
| CGAGCGGAAACGCACTCG ((((((....)))..))) | -15.8 kcal/mol | 37.6 °C |
| CGAGCGGAAACGCGTTCG ((((((....)))..))) | -12.6 kcal/mol | 49.9 °C |
| CGAGTACGGAAACGTTCG (((..(((....)))))) | -20.4 kcal/mol | 36.6 °C |
| CGAGTCGGAAACGATTCG (((.(((....))).))) | -47.2 kcal/mol | 50.4 °C |
| CGAGTGAAAACTCG (((((....))))) | -24.6 kcal/mol | 54.6 °C |
| CGATCCCGGAAACGGTCG (((..(((....)))))) | -19.9 kcal/mol | 30.7 °C |
| CGATCCGGAAACGGGTCG (((.(((....))).))) | -38.8 kcal/mol | 57.2 °C |
| CGATCGAAAGATCG (((((....))))) | -30.4 kcal/mol | 59.9 °C |
| CGATCGGAAACGAAGTCG ((((((....)))..))) | -11.7 kcal/mol | 25.6 °C |
| CGATCGGAAACGACATCG ((((((....)))..))) | -24 kcal/mol | 32 °C |
| CGATCGGAAACGACTCG ((((((....))).))) | -31 kcal/mol | 40.7 °C |
